Assay results: ChEMBL document CHEMBL1148634 (J Med Chem, 2006)
Active and inactive are the calls of the source. The calls are words filed in the database; no cut-off is given here.

Tests used:
[1] = molecular target: T1, Melatonin receptor type 1A (Homo sapiens, UniProt P48039); experiment: Displacement of 2-[125I]iodomelatonin from human recombinant MT1 receptor expressed in NIH3T3 cells; assay type: cell-based
Melanophore [2] = experiment: Agonist activity in Xenopus laevis melanophore assessed as potency for pigment aggregation; assay type: functional, cell-based
Method in brief: (§1)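 A clonal Xenopus laevis melanophore line was grown in 96-well plates, and medium was switched to 0.7 × L-15 18 h before testing. Initial absorbance at 630 nm was read, analogue was added, and final absorbance was read after 60 min. Response was the fractional change 1 − (Af/Ai).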

Melanophore [3] = experiment: Antagonist activity in Xenopus laevis melanophore assessed as potency for pigment aggregation at 10 uM; assay type: functional, cell-based
Method in brief: (§2)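 Antagonism of the pigment aggregation response was tested on a clonal Xenopus laevis melanophore line.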

[4] = molecular target: T2, Melatonin receptor type 1B (Homo sapiens, UniProt P49286); experiment: Displacement of 2-[125I]iodomelatonin from human recombinant MT2 receptor expressed in NIH3T3 cells; assay type: cell-based
T2 sequence (P49286 whole entry): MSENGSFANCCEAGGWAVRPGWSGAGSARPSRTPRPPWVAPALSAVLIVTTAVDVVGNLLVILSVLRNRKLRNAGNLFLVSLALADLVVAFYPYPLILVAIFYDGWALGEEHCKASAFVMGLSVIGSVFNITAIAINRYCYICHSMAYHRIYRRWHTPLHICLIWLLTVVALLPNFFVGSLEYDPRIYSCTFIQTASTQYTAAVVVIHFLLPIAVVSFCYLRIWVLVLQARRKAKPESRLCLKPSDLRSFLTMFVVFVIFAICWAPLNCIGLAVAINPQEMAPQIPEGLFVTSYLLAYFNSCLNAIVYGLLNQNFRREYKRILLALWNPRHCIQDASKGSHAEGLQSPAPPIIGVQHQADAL

Melanophore [5] = experiment: Antagonist activity in Xenopus laevis melanophore assessed as potency for pigment aggregation; assay type: functional, cell-based; method in brief: as §2
Melanophore [6] = experiment: Agonist activity in Xenopus laevis melanophore assessed as potency for pigment aggregation at 10 uM; assay type: functional, cell-based; method in brief: as §1
Melanophore [7] = experiment: Potency for pigment aggregation in Xenopus laevis melanophore at 10 uM relative to melatonin; assay type: functional
[8] = molecular target: T1, Melatonin receptor type 1A; experiment: Activity at MT1 receptor expressed in NIH3T3 cells assessed as inhibition of […] cAMP synthesis at 10 uM; assay type: functional, cell-based; conditions: filed as antagonist
Method in brief: (§3)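 Antagonism was tested in NIH 3T3 cells expressing human MT1. […] Cyclic AMP was measured in duplicate by radioimmunoassay. Data are mean ± SEM of quadruplicate cell samples.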

[9] = molecular target: T1, Melatonin receptor type 1A; experiment: Activity at MT1 receptor expressed in NIH3T3 cells assessed as inhibition of forskolin-stimulated cAMP synthesis at 10 uM; assay type: functional, cell-based
Method in brief: (§4)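 NIH 3T3 cells stably expressing cloned human MT1 or MT2 receptors were pretreated with IBMX (25 µM, 10 min), then given forskolin (1 µM, 10 min) with or without test agent. Cyclic AMP was measured in duplicate by radioimmunoassay for each cell sample. Data are mean ± SEM of quadruplicate cell samples.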

[10] = molecular target: T3, Melatonin receptor type 1B (Homo sapiens) (UniProt P49286); experiment: Activity at MT2 receptor expressed in NIH3T3 cells assessed as inhibition of forskolin-stimulated cAMP synthesis; assay type: functional, cell-based; conditions: filed as agonist; method in brief: as §4
T3 sequence (whole entry): T2 sequence (P49286 whole entry)

[11] = molecular target: T1, Melatonin receptor type 1A; experiment: Activity at MT1 receptor expressed in NIH3T3 cells assessed as inhibition of forskolin-stimulated cAMP synthesis; assay type: functional, cell-based; conditions: filed as agonist; method in brief: as §4
[12] = molecular target: T1, Melatonin receptor type 1A; experiment: Activity at MT1 receptor expressed in NIH3T3 cells assessed as inhibition of […] cAMP synthesis; assay type: functional, cell-based; conditions: filed as antagonist; method in brief: as §3
[13] = molecular target: T1, Melatonin receptor type 1A; experiment: Activity at MT1 receptor expressed in NIH3T3 cells assessed as inhibition of forskolin-stimulated cAMP synthesis at 1 uM; assay type: functional, cell-based; method in brief: as §4
[14] = Xenopus laevis, Melanophore, read-out: EC50

T1 sequence (P48039 whole entry): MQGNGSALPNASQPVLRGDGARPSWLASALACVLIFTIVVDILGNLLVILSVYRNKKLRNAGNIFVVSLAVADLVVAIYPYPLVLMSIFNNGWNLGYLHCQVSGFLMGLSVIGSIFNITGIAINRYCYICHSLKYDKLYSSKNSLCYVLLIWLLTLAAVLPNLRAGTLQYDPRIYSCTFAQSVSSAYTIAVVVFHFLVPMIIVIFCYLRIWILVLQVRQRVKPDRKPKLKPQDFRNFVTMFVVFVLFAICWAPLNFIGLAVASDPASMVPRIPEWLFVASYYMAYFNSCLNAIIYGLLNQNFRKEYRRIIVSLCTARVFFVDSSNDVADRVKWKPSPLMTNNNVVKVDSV

| Structure (SMILES) | Ki [1] | EC50 (Melanophore [2]; [14]) | Ki [4] | IC50 (Melanophore [5]) | Activity (Melanophore [3]) | other results |
| --- | --- | --- | --- | --- | --- | --- |
| CCC(=O)NCC1(c2c[nH]c3ccc(OC)cc23)CCC1 | 65.7 nM | 0.99 nM | 32 nM |  | inactive |  |
| COc1ccc2[nH]cc(C3(CNC(=O)C4CC4)CCC3)c2c1 | 57.8 nM |  | 28.9 nM | 2500 nM |  | Activity (Melanophore [6]): inactive |
| CCCC(=O)NCC1(c2cn(C)c3ccc(OC)cc23)CCCC1 | 589 nM |  | 85.1 nM | 1640 nM |  | Activity [8]: Antagonist; Activity [9]: inactive; Activity (Melanophore [6]): inactive |
| CCCC(=O)NCC1(c2c[nH]c3ccc(OC)cc23)CCC1 | 116 nM | 2.56 nM | 57.4 nM |  | inactive | Activity [10]: Agonist; Activity [11]: Agonist |
| Cn1cc(C2(CNC(=O)C3CC3)CCC2)c2ccccc21 | 617 nM |  | 1440 nM | 3440 nM |  | EC50 (Melanophore [2]; melanophore): Not Active |
| COc1ccc2c(c1)c(C(C)CNC(C)=O)cn2C (stereo in doubt; (-)6a) [listing 1 of 2 here] |  |  |  |  | inactive |  |
| COc1ccc2c(c1)c(C1(CNC(=O)C3CC3)CCCC1)cn2C | 468 nM |  | 257 nM | 1180 nM |  | Activity (Melanophore [6]): inactive |
| COc1ccc2c(c1)c(C1(CNC(=O)C3CC3)CCC1)cn2C | 307 nM |  | 138 nM | 2070 nM |  | Activity (Melanophore [6]): inactive |
| COc1ccc2c(c1)c(C(C)CNC(C)=O)cn2C (stereo in doubt; 6a) [listing 1 of 2 here] |  |  |  |  | inactive |  |
| COc1ccc2c(c1)c(C(C)CNC(C)=O)cn2C (single isomer, unassigned; (+)) [listing 2 of 2 here] |  |  |  |  | inactive |  |
| COc1ccc2[nH]cc(C3(CNC(=O)C4CCC4)CCC3)c2c1 | 493 nM |  | 62.2 nM | > 10000 nM |  | Activity (Melanophore [6]): inactive |
| COc1ccc2c(c1)c(C1(CNC(=O)C3CCC3)CCC1)cn2C | 714 nM |  | 3770 nM | > 10000 nM |  | EC50 (Melanophore [2]; melanophore): Not Active; Activity (Melanophore [6]): inactive |
| COc1ccc2[nH]cc(C3(CNC(C)=O)CCC3)c2c1 | 8.2 nM | 1.67 nM | 3.3 nM |  | inactive |  |
| CCCC(=O)NCC1(c2cn(C)c3ccccc23)CCC1 | 724 nM |  | 1740 nM | 3030 nM |  | EC50 (Melanophore [2]; melanophore): Not Active |
| CCC(=O)NCC1(c2cn(C)c3ccccc23)CCC1 | 1510 nM |  | 1050 nM | 1150 nM |  | EC50 (Melanophore [2]; melanophore): Not Active |
| CC(=O)NCC1(c2cn(C)c3ccccc23)CCC1 | 2190 nM |  | 1260 nM | 1250 nM |  | EC50 (Melanophore [2]; melanophore): Not Active |
| CCC(=O)NCC1(c2cn(C)c3ccc(OC)cc23)CCCC1 | 302 nM |  | 102 nM | 811 nM |  | Activity (Melanophore [6]): inactive |
| COc1ccc2c(c1)c(C1(CNC(=O)C3CCC3)CCCC1)cn2C | 479 nM |  | 407 nM | 1770 nM |  | Activity (Melanophore [6]): inactive |
| COc1ccc2[nH]cc(CCNC(C)=O)c2c1 [MELATONIN] |  | 0.063 nM |  |  | inactive |  |

More lines, main results first:

| Ki [1] | EC50 (Melanophore [2]; [14]) | Ki [4] | IC50 (Melanophore [5]) | Structure (SMILES) | Activity (Melanophore [3]) | other results |
| --- | --- | --- | --- | --- | --- | --- |
| 34 nM | 980 nM | 4.4 nM | 826 nM | CCC(=O)NCC1(c2cn(C)c3ccc(OC)cc23)CCC1 |  | Activity (Melanophore [7]): 20% |
| 6.03 nM | 1.26 nM | 1.15 nM |  | CCC(=O)NCC(C)(C)c1cn(C)c2ccc(OC)cc12 | inactive |  |
|  |  | 0.27 nM |  | COc1ccc2c(c1)c(C(C)CNC(C)=O)cn2C (stereo in doubt; (-)6a) [listing 2 of 2 here] |  | EC50 (Melanophore [2]; melanophore, read-out: EC50): 10.8 nM |
| 10.6 nM | 2 nM | 0.86 nM |  | CCCC(=O)NCC1(c2cn(C)c3ccc(OC)cc23)CCC1 | inactive | Activity [12]: Antagonist; Activity (Melanophore [7]): 92%; Activity [13]: inactive |
|  |  | 0.5 nM |  | COc1ccc2c(c1)c(C(C)CNC(C)=O)cn2C (single isomer, unassigned; (+)) [listing 1 of 2 here] |  | EC50 (Melanophore [2]; melanophore, read-out: EC50): 0.98 nM |
| 148 nM |  | 66.1 nM | 628 nM | COc1ccc2c(c1)c(C1(CNC(C)=O)CCCC1)cn2C |  | Activity (Melanophore [6]): inactive |
| 483 nM | 1010 nM | 72 nM | 637 nM | COc1ccc2c(c1)c(C1(CNC(C)=O)CCC1)cn2C |  | Activity (Melanophore [7]): 8% |
| 1.12 nM | 0.0072 nM | 2.75 nM |  | COc1ccc2[nH]cc(C(C)(C)CNC(C)=O)c2c1 | inactive | Activity [10]: Agonist; Activity [11]: Agonist |
| 170 nM | 57.5 nM | 33.1 nM |  | COc1ccc2c(c1)c(C(C)(C)CNC(=O)C1CCC1)cn2C | inactive |  |
| 4.27 nM | 1 nM | 0.47 nM |  | CCCC(=O)NCC(C)c1cn(C)c2ccc(OC)cc12 (configuration not stated) | inactive |  |
|  |  | 0.41 nM |  | COc1ccc2c(c1)c(C(C)CNC(C)=O)cn2C (stereo in doubt; 6a) [listing 2 of 2 here] |  | EC50 (Melanophore [2]; melanophore, read-out: EC50): 1.72 nM |
| 4.9 nM | 3.72 nM | 1.02 nM |  | CCC(=O)NCC(C)c1cn(C)c2ccc(OC)cc12 (configuration not stated) | inactive |  |
| 212 nM | 1.7 nM | 7.5 nM |  | CCCC(=O)NCC1(c2cn(C)c3ccc(OC)cc23)CC1 | inactive | Activity [10]: Agonist; Activity [11]: Agonist |
| 11.5 nM | 6.31 nM | 1.29 nM |  | COc1ccc2c(c1)c(C(C)(C)CNC(C)=O)cn2C | inactive |  |
| 8.51 nM | 1 nM | 0.74 nM |  | CCCC(=O)NCC(C)(C)c1cn(C)c2ccc(OC)cc12 | inactive | Activity [10]: Agonist; Activity [11]: Agonist |
| 86 nM | 6.8 nM | 39 nM |  | CCC(=O)NCC1(c2cn(C)c3ccc(OC)cc23)CC1 | inactive |  |
| 176 nM | 10.5 nM | 90 nM |  | COc1ccc2c(c1)c(C1(CNC(C)=O)CC1)cn2C | inactive |  |
| 1.67 nM | 0.049 nM | 2.94 nM |  | COc1ccc2[nH]cc(C(C)CNC(C)=O)c2c1 (configuration not stated) | inactive |  |
